{"source": "paper PMC4038446", "about": "(Bioorganic & medicinal chemistry letters, 2012)", "data": [{"molecular_target": "T1, AKR1C3 (Homo sapiens, UniProt P42330)", "T1 sequence (P42330 1-323)": "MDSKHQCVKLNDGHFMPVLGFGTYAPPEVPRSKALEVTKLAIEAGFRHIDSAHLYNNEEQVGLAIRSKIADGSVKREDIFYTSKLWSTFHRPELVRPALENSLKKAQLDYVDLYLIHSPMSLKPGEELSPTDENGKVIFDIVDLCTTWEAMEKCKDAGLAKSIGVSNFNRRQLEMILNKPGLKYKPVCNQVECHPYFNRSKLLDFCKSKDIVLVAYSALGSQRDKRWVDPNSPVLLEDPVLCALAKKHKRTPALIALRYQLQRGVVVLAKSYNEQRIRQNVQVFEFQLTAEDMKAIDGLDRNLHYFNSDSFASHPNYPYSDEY", "assay": "primary inhibition assay", "format": "biochemical", "settings": "10 µM compound, 1-acenaphthenol, NAD+, pH 9.0", "in_short": "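Recombinant enzyme oxidises 1-acenaphthenol with 2.3 mM NAD+. Medium is 100 mM phosphate pH 9.0, 0.005% Triton X-114, 5% DMSO. […] Test compound is at 10 µM. NADH increase is read at 340 nm, and initial velocities are compared with compound-free controls. Values are the mean of two independent experiments.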", "values": [{"smiles": "CCOc1cccc(C(=O)Nc2ccc(Br)cc2C(=O)O)c1", "note": "[Compound 14]", "AKR1C3 inhibition (%)": "almost completely lost"}, {"smiles": "O=C(Nc1ccc(Br)cc1C(=O)O)c1ccc(F)c([N+](=O)[O-])c1", "note": "[Compound 8]", "AKR1C3 inhibition (%)": "no AKR1C3 isoform inhibition was observed"}, {"smiles": "CCCCOc1cccc(C(=O)Nc2ccc(Br)cc2C(=O)O)c1", "note": "[Compound 15]", "AKR1C3 inhibition (%)": "almost completely lost"}]}]}
